Molecules are shown by their SMILES.

For orientation: IC50 means the concentration that inhibits the measured activity by half. A word on the solubility: it is the dissolved amount per volume that the medium holds. High values mean much dissolved substance, low ones little dissolved substance. In general, Ki refers to the dissociation constant of the complex between target and ligand, obtained from inhibition or displacement. A high value points to weaker binding.

The target in series [1] is T1, Substance-K receptor (Oryctolagus cuniculus, UniProt P79218).
T1 sequence (P79218 whole entry): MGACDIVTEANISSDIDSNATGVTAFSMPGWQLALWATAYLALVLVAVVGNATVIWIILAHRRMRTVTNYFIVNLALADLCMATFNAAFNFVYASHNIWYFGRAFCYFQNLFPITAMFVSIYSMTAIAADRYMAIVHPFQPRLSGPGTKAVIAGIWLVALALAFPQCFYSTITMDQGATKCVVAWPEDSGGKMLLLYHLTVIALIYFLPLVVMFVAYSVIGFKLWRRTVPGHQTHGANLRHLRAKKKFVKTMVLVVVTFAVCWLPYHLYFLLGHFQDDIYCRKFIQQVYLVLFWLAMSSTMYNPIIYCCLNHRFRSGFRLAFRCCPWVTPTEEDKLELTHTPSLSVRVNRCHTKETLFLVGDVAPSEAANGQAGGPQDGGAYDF
Nature of the series: Tested for antagonist activity against NK-2 receptor in rabbit pulmonary artery by using Neurokinin A as agonist. The series is classed as functional. Particulars: read-out: pA2 (converted). The essentials:
(§1)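 Isolated-organ contractile bioassays: SP on rabbit vena cava (NK-1), neurokinin A on rabbit pulmonary artery (NK-2), neurokinin B on rat portal vein (NK-3); antagonist apparent affinity expressed as pA2 by Schild plot.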

Series [2] addresses T2, Substance-K receptor (Rattus norvegicus, UniProt P16610).
T2 sequence (P16610 whole entry): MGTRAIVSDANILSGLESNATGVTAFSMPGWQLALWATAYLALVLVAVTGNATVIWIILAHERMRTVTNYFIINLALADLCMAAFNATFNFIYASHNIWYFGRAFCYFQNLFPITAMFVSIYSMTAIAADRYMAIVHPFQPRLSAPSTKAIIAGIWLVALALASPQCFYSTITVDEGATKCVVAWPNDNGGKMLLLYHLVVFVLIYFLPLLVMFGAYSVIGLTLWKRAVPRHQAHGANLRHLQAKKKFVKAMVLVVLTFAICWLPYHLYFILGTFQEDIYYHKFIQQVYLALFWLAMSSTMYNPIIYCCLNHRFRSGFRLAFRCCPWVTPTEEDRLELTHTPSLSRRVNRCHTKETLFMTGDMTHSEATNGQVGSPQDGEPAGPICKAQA
As to the kind of experiment: Tested for binding affinity against rat NK-2 receptor transfected on CHO cells using [125I]-His] NKA as radioligand. It is filed as cell-based.

The nature of series [3]: Solubility was evaluated. The series is classed as physicochemical.
Series [4] deals with T3, Neuromedin-K receptor (Rattus norvegicus, UniProt P16177).
T3 sequence (P16177 whole entry): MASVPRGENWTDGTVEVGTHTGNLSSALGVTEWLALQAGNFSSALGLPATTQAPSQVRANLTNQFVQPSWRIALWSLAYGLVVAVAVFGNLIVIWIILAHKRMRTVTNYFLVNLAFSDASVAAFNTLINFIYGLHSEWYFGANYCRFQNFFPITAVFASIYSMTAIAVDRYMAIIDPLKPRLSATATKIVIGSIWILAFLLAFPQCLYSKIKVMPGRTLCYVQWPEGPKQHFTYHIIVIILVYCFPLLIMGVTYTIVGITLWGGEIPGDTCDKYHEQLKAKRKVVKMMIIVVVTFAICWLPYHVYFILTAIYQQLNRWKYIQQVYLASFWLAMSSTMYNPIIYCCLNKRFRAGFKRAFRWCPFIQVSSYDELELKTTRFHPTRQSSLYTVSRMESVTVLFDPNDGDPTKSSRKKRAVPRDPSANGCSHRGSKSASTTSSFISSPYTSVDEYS
As to the kind of experiment: Tested for antagonist activity against NK-3 receptor in rat portal vein by using Neurokinin B as agonist. The following applies: read-out: pA2 (converted). The series is classed as functional. The method in brief:
as §1

The test system of series [5] is Mus musculus. Nature of the series: Tested for antinociceptive activity against mouse hotplate test for 10 min after intravenous injection at 0.5 mg/kg.
In series [6] the target is T4, Substance-K receptor (Homo sapiens, UniProt P21452).
T4 sequence (P21452 whole entry): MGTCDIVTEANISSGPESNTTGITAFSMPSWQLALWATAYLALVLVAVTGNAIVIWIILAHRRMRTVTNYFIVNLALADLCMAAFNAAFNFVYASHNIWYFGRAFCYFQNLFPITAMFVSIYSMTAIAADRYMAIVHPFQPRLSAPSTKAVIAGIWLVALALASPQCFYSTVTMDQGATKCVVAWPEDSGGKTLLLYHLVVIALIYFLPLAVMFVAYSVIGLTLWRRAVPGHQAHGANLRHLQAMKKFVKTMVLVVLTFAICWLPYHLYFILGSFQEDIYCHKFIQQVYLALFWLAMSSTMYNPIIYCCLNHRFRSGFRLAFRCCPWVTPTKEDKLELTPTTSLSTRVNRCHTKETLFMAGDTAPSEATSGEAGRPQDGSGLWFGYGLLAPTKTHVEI
As to the kind of experiment: Tested for binding affinity against human NK-2 receptor transfected on CHO cells using [125I]-His] NKA as radioligand. The series is classed as cell-based.

The subject of series [7] is Mus musculus. Nature of the series: Tested for antinociceptive activity against mouse hotplate test for 60 min after oral administration of 40 mg/kg. The series is classed as functional. The method in brief:
(§2)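 Male CD1 mice (25-30 g) on a 55 ± 0.2 °C plate; forepaw-licking latency measured 60 min after oral 40 mg/kg given in water (soluble) or 0.2% hydroxypropylcellulose (insoluble); % increase of reaction time versus vehicle controls; groups of 12 animals; Dunnett t-test.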

The target in series [8] is Substance-P receptor (Homo sapiens, UniProt P25103). As to the kind of experiment: Tested for binding affinity against human NK-1 receptor transfected on CHO cells using [125I]-Tyr] SP as radioligand. It is filed as cell-based.
Chain of Substance-P receptor (Homo sapiens, UniProt P25103) (P25103 whole entry): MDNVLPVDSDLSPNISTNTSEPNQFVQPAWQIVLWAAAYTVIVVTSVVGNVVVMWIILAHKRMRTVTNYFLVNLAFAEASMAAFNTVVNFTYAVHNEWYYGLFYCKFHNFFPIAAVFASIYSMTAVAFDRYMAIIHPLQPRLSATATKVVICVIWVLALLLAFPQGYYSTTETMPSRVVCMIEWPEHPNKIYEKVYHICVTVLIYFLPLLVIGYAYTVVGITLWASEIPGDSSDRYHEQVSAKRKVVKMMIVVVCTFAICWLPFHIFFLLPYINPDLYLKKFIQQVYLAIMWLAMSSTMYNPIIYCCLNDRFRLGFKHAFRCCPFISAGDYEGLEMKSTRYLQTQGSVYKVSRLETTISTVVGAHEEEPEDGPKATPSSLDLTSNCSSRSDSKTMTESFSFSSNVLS
Series [9] deals with T2, Substance-K receptor. As to the kind of experiment: Tested for the binding affinity against rat neurokinin-2 (NK-2) receptor transfected on CHO cells using [125I]-His] NKA as radioligand. It is filed as cell-based.
Series [10] is filed under the species Mus musculus. Nature of the series: Binding affinity by displacement of tritiated substance P from its binding sites on membrane preparations from mouse brain.
Series [11] addresses Substance-P receptor (Oryctolagus cuniculus). As to the kind of experiment: Tested for antagonist activity against NK1 receptor in rabbit vena cava by using substance P (SP) as agonist. Particulars: read-out: pA2 (converted).
In series [12] the target is Substance-P receptor (Rattus norvegicus, UniProt P14600). Nature of the series: Tested for the binding affinity against rat neurokinin-1 (NK-1) receptor transfected on CHO cells using [125I]-Tyr] SP as radioligand. It is filed as cell-based.
Chain of Substance-P receptor (Rattus norvegicus, UniProt P14600) (P14600 whole entry): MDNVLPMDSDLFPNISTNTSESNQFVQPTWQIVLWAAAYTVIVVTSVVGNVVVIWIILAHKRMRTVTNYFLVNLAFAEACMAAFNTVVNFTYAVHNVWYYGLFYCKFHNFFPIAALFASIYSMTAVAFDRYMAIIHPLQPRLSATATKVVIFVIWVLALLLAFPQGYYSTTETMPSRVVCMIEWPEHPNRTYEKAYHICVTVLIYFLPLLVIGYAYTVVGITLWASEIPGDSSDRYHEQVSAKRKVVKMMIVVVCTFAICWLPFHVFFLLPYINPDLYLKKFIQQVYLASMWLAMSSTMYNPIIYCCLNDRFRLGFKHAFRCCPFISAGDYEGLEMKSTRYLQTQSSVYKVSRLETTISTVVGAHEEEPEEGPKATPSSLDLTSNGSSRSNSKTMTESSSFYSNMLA
For series [13], the species on record is Rattus norvegicus. Nature of the series: Binding affinity by displacement of tritiated substance P from its binding sites on membrane preparations from rat brain.
In series [14] the test system is Mus musculus. As to the kind of experiment: Tested for antinociceptive activity in hot plate test at 10 min after 0.5 mg/kg intravenous administration in mouse; insoluble. The following applies: at 0.5 mg/kg. More on the design: dose 0.5 mg/kg. It is filed as functional, organism-based. In general terms: Thermal pain tests record how soon the animal reacts.
Series [15] deals with Mus musculus. As to the kind of experiment: Tested for antinociceptive activity in hot plate test at 60 min after 40 mg/kg oral administration in mouse; insoluble. It is filed as functional, organism-based. More on the design: dose 40 mg/kg. Particulars: at 40 mg/kg. The essentials:
as §2

`CN(Cc1ccccc1)C(=O)[C@H](Cc1ccccc1)NC(=O)[C@@H](Cc1cn(C)c2ccccc12)NC(=O)C[C@@H]1NC(=O)[C@@H]2C3CCC(CC3)N2C1=O`: the Kb is 10 µM in [1] and 7.94 µM in series [4]. In addition, the figures for the IC50 in [2] and in series [6] were 0.489 µM and 0.079 µM, respectively. Besides, in series [3], the solubility is < 10 µg/mL. Further, the figures for the Increase in series [5] and in series [7] were 17% and 10%, respectively.

Regarding `CC(=O)N[C@H](C(=O)N[C@H](Cc1cn(C=O)c2ccccc12)C(=O)N[C@@H](Cc1ccccc1)C(=O)N(C)Cc1ccccc1)C(C)O` (stereo partly drawn), the IC50 in series [8] is 0.006 µM; in series [9], 0.824 µM; in series [12] it was 3.4 µM; in series [6], 0.099 µM. The values for the Kb in series [1], in series [11] and in series [4] were 3.98 µM, 0.0794 µM and 1.58 µM, respectively. The Ki in series [10] and in [13] was 0.32 µM throughout. Further, the Increase entry in series [14] and in [15] was “Insoluble” throughout.

(Values after ChEMBL document CHEMBL1126707, “Tetrapeptide tachykinin antagonists: synthesis and modulation of the physicochemical and pharmacological properties of a new series of partially cyclic analogs” (J Med Chem, 1993).)
